# Test results published in ChEMBL document CHEMBL1133481, “Resistance-modifying agents. 8. Inhibition of O(6)-alkylguanine-DNA alkyltransferase by O(6)-alkenyl-, O(6)-cycloalkenyl-, and O(6)-(2-oxoalkyl)guanines and potentiation of temozolomide cytotoxicity in vitro by O(6)-(1-cyclopentenylmethyl)guanine” (J Med Chem, 2000).
# Substitutions are numbered along the chain they refer to. Several values for one entry are separate records, joined by “and”; a condition that tells them apart may be missing. Equal values may be shown once.
# Tests used:
# [1] = biological target: T1, Methylated-DNA--protein-cysteine methyltransferase (Homo sapiens, UniProt P16455); experiment: Inhibition of AGT activity to 50% of control rate in HT-29 cell extract; type: cell-free
# T1 sequence (P16455 whole entry): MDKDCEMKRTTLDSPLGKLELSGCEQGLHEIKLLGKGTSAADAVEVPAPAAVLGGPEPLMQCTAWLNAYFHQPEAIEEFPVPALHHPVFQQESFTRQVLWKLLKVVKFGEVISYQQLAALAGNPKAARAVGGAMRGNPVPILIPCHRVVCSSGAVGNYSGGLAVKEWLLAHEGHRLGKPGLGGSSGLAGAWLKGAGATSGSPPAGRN
# [2] = biological target: T1, Methylated-DNA--protein-cysteine methyltransferase; experiment: (§1) concentration required to reduce AGT activity to 50% of control rate in intact HT-29 human colorectal carcinoma cells.; type: cell-based
# In short: (§2)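 HT29 cells were grown 3 days in EMEM with 10% FCS, then exposed for 4 h to inactivator in serum-free EMEM (DMSO final 1% or 0.1%). Cells were trypsinized, washed and counted by trypan blue; pellets of 10⁷ cells were homogenized in Tris-HCl pH 8.3 buffer with EDTA, DTT and 200 mM NaCl. AGT activity was assayed in the extracts, and the concentration depleting whole-cell AGT activity by 50% was calculated.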
# [3] = biological target: T2, Methylated-DNA--protein-cysteine methyltransferase (Homo sapiens) (UniProt P16455); experiment: Percent AGT inactivation in HT-29 cell extract at 1 mM; type: cell-based
# T2 sequence (whole entry): T1 sequence (P16455 whole entry)
# [4] = biological target: T2, Methylated-DNA--protein-cysteine methyltransferase (Homo sapiens); experiment: Percent of AGT inactivation in HT-29 cell extract at 1 mM concentration.
# [5] = biological target: T1, Methylated-DNA--protein-cysteine methyltransferase; experiment: concentration required to reduce AGT activity to 50% of control rate in HT-29 cell extract.; type: cell-based
# In short: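 HT29 cell extract AGT assay; IC50 is the inhibitor concentration reducing AGT activity to 50% of the control rate.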
# [6] = tested on: T3, Methylated-DNA--protein-cysteine methyltransferase (Homo sapiens), P16455 [P140K]; experiment: Compound was evaluated for inactivation of P140K mutant AGT
# T3 sequence (whole entry): T1 sequence (P16455 whole entry) with P140K
# In short: (§3)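 Recombinant wild-type or mutant (P140K, Y158H, G160R, G156A) AGT, made in E. coli with an N-terminal His6 tag and purified by metal affinity, was preincubated with inhibitor for 30 min at 37 °C in 50 mM Tris-HCl pH 7.5, 0.1 mM EDTA, 5 mM DTT and hemocyanin. Residual activity was measured over a further 30 min with methylated DNA substrate. ED50 was read from a plot of % activity lost against inhibitor amount, with a maximum of […] inhibitor.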
# [7] = tested on: T4, Methylated-DNA--protein-cysteine methyltransferase (Homo sapiens), P16455 [G160R]; experiment: Compound was evaluated for inactivation of G160R mutant AGT; in short: as §3
# T4 sequence (whole entry): T1 sequence (P16455 whole entry) with G160R
# [8] = tested on: T5, Methylated-DNA--protein-cysteine methyltransferase (Homo sapiens), P16455 [Y158H]; experiment: Compound was evaluated for inactivation of Y158H mutant AGT; in short: as §3
# T5 sequence (whole entry): T1 sequence (P16455 whole entry) with Y158H
# [9] = biological target: T2, Methylated-DNA--protein-cysteine methyltransferase (Homo sapiens); experiment: Compound was evaluated for inactivation of Wild type AGT; in short: as §3
# [10] = biological target: T2, Methylated-DNA--protein-cysteine methyltransferase (Homo sapiens); experiment: Compound was evaluated for inactivation of 156A mutant AGT; in short: as §3
# HT-29 [11] = experiment: Level of AGT activity in HT-29 cell line; type: functional, cell-based; conditions: Homo sapiens
# COLO 205 [12] = experiment: Cytotoxicity of compound in COLO 205 cell line; type: functional, cell-based; conditions: Homo sapiens
# In short: (§4)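 Colony-forming assay: exponentially growing cells were preincubated 1 h with 10 µM AGT inactivator (0.1% DMSO), then given temozolomide 0–1000 µM final (1% DMSO) for 4 h at 37 °C. Cells were then plated: HT29 on plastic, Colo205 in 0.15% agarose, with inactivator kept at 10 µM. After about 2 weeks, colonies were stained (crystal violet for HT29, MTT for Colo205) and counted. Temozolomide IC50 is mean ± SD of 3 independent experiments.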
# COLO 205 [13] = experiment: Level of AGT activity in COLO 205 cell line; type: functional, cell-based; conditions: Homo sapiens
# HT-29 [14] = experiment: Cytotoxicity of compound in HT-29 cell line; type: functional, cell-based; conditions: Homo sapiens; in short: as §4
# [15] = tested on: T3, Methylated-DNA--protein-cysteine methyltransferase (Homo sapiens), P16455 [P140K]
# [16] = tested on: T4, Methylated-DNA--protein-cysteine methyltransferase (Homo sapiens), P16455 [G160R]
# [17] = biological target: T1, Methylated-DNA--protein-cysteine methyltransferase; experiment: concentration required to reduce AGT activity to 50% of control rate in intact HT-29 human colorectal carcinoma cells; type: cell-based; in short: as §2
# [18] = biological target: T1, Methylated-DNA--protein-cysteine methyltransferase; experiment: as §1; type: cell-based; in short: as §2; remark: listed apart in the source
smiles,measurement,setting,value
Nc1nc(OCCc2ccccc2)c2nc[nH]c2n1,IC50,[1],548 µM
C=C(COc1nc(N)nc2nc[nH]c12)c1ccccc1,IC50,[1],77 µM
same,IC50,[2],37.5 µM and 39.6 µM
C=C(C)[C@H]1CC=C(COc2nc(N)nc3[nH]cnc23)CC1,IC50,[1],2.6 µM
CCC(COc1nc(N)nc2[nH]cnc12)(OC)OC,IC50,[1],> 1000 µM
same,Inactivation,[3],0%
CCCCCCCOc1nc(N)nc2[nH]cnc12,IC50,[1],> 100 µM
same,Inactivation,[3],10%
Nc1nc(Oc2cccs2)c2[nH]cnc2n1,IC50,[1],0.003 µM
CC(C)CCOc1nc(N)nc2[nH]cnc12,Inactivation,[4],24%
Nc1nc(OCC2CC=CCC2)c2[nH]cnc2n1 (stereo not drawn),IC50,[5],> 1000 µM
same,Inactivation,[4],32%
Nc1nc(OCC2=CCCC2)c2nc[nH]c2n1,ED50,[6],> 1500 µM
same,ED50,[7],13 µM
same,ED50,[8],1500 µM
same,ED50,[9],0.3 µM
same,ED50,[10],113 µM
Nc1nc(OCC(=O)c2ccccc2)c2[nH]cnc2n1,IC50,[5],> 1000 µM
same,Inactivation,[3],0%
Cn1nnc2c(C(N)=O)ncn2c1=O [TEMOZOLOMIDE],Level,HT-29 [11],908 fM/mg
same,IC50,COLO 205 [12],343 µM
same,Level,COLO 205 [13],1160 fM/mg
same,IC50,HT-29 [14],951 µM
Nc1nc(OCc2ccccc2)c2nc[nH]c2n1,ED50,[15],> 1500 µM
same,ED50,[8],620 µM
same,ED50,[16],4.7 µM
same,ED50,[10],60 µM
CC(C)CCOc1nc(N)nc2nc[nH]c12,IC50,[5],> 1000 µM
CCCCCOc1nc(N)nc2[nH]cnc12,IC50,[1],1010 µM
CCOC(C)(COc1nc(N)nc2[nH]cnc12)OCC,IC50,[1],> 1000 µM
same,Inactivation,[3],0%
Nc1nc(OCC2=CCC2)c2[nH]cnc2n1,IC50,[1],0.55 µM
COc1nc(N)nc2nc[nH]c12 [METHYLGUANINE],IC50,[1],428 µM
same,IC50,[17],248 µM
CCOc1nc(N)nc2[nH]cnc12,Inactivation,[3],0%
CCCCCCOc1[nH]c(N)nc2ncnc1-2,IC50,[1],554 µM
Nc1nc(OCC2CCC2)c2[nH]cnc2n1,IC50,[5],> 1000 µM
same,Inactivation,[4],34%
COC(COc1[nH]c(N)nc2ncnc1-2)(OC)c1ccccc1,Inactivation,[3],0%
Nc1nc(OCC2=CCCCC2)c2[nH]cnc2n1,IC50,[1],1.6 µM
Nc1nc(OCC2=CCCC2)c2[nH]cnc2n1,IC50,[1],0.39 µM
same,IC50,[17],0.2 µM
CC1(C)OCC(COc2nc(N)nc3[nH]cnc23)O1 (stereo not drawn),IC50,[1],> 1000 µM
same,Inactivation,[3],0%
COC(COc1nc(N)nc2nc[nH]c12)(OC)c1ccccc1,IC50,[1],> 1000 µM
CC(=O)COc1nc(N)nc2[nH]cnc12,IC50,[1],192 µM
same,IC50,[2],95 µM and 119 µM
C=CCCCCOc1nc(N)nc2[nH]cnc12,Inactivation,[3],65%
CCCOc1nc(N)nc2nc[nH]c12,IC50,[5],> 1000 µM
CCOc1nc(N)nc2nc[nH]c12,IC50,[1],> 1000 µM
CCC(=O)COc1nc(N)nc2nc[nH]c12,IC50,[1],151 µM
same,IC50,[2],94.5 µM and 93.2 µM
C=C(CC)COc1nc(N)nc2[nH]cnc12,IC50,[1],16 µM
Nc1nc(OCC2CCCC2)c2nc[nH]c2n1,IC50,[5],> 1000 µM
same,Inactivation,[4],0%
C=C(C)COc1nc(N)nc2nc[nH]c12,IC50,[1],25 µM
same,IC50,[2],13.5 µM and 9.9 µM
CC(C)C(=O)COc1nc(N)nc2nc[nH]c12,IC50,[5],> 1000 µM
same,Inactivation,[4],31%
C#CCOc1nc(N)nc2nc[nH]c12,IC50,[1],20 µM
same,IC50,[2],11.5 µM and 11.9 µM
C=CCOc1nc(N)nc2nc[nH]c12,IC50,[1],8.5 µM
same,IC50,[18],5.1 µM
same,IC50,[2],2.7 µM
Cn1nnc2c(C(N)=O)ncn2c1=O.Nc1nc(OCc2ccccc2)c2[nH]cnc2n1,IC50,COLO 205 [12],14 µM
same,IC50,HT-29 [14],86 µM
C=C(COc1nc(N)nc2[nH]cnc12)C(C)C,IC50,[5],> 1000 µM
same,Inactivation,[4],22%
CC(C)C1(COc2nc(N)nc3[nH]cnc23)OCCO1,Inactivation,[3],54%
CC/C=C/CCOc1nc(N)nc2[nH]cnc12,Inactivation,[3],88%
CCCOc1nc(N)nc2[nH]cnc12,Inactivation,[4],24%
CCCCOc1nc(N)nc2[nH]cnc12,IC50,[1],493 µM
CC/C=C\CCOc1[nH]c(N)nc2ncnc1-2,IC50,[5],> 1000 µM
same,Inactivation,[4],32%
Nc1nc(OCC2CCCCC2)c2nc[nH]c2n1,IC50,[5],> 1000 µM
same,Inactivation,[3],0%
Cn1nnc2c(C(N)=O)ncn2c1=O.Nc1nc(OCC2=CCCC2)c2[nH]cnc2n1,IC50,COLO 205 [12],36 µM
same,IC50,HT-29 [14],299 µM
